Results collected from several papers.
MTNR1A: Melatonin receptor type 1A (MTNR1A, Homo sapiens, UniProt P48039)

Cc1nn(C)cc1-c1nc2c(N3CCN(Cc4ccc(Cl)cc4)CC3)c(Cl)cnc2[nH]1
remaining binding (Receptor-type tyrosine-protein kinase FLT3 (FLT3, Homo sapiens, UniProt P36888); binding, competition with immobilised ligand; 1 µM): 0.4%

COc1ncccc1-c1cnn2ccc(N3CCN(C(=O)OC(C)C)CC3)nc12
remaining binding (Serine/threonine-protein kinase ULK3 (ULK3, Homo sapiens, UniProt Q6PHR2); binding, competition with immobilised ligand; 1 µM): 54%

C#Cc1n[nH]c2c(-c3cn([C@@H](C)c4ccccn4)c(=O)[nH]c3=O)cc(F)cc12
inhibition (Rho-associated protein kinase 2 (ROCK2, Homo sapiens, UniProt O75116); enzyme activity, inhibitor; 0.1 µM): 1.2%

Nc1ncc(-c2nc(N3CCOCC3)nc(N3CCOCC3)n2)c(C(F)F)n1
remaining binding (Serine/threonine-protein kinase DCLK3 (DCLK3, Homo sapiens, UniProt Q9C098); binding, competition with immobilised ligand; 10 µM): 73%

CCC(N)Cc1cc(OC)c(COC)cc1OC (stereo not drawn)
Emax (5-hydroxytryptamine receptor 2C (HTR2C, Homo sapiens, UniProt P28335); G protein activation, agonist, BRET): 82%

COc1ccc2[nH]cc(CCNC(=O)CI)c2c1
Emax (MTNR1A; GTPγS binding, agonist, radiometric; cell membranes): 83%

CN[C@@]1(c2ccccc2Cl)CCCCC1=O
inhibition (Fatty-acid amide hydrolase 1 (FAAH, Homo sapiens, UniProt O00519); enzyme activity, inhibitor; 30 µM): 11%

COc1ccc2cccc(C(CO)CNC(=O)CF)c2c1 (stereo not drawn)
Emax (MTNR1A; GTPγS binding, agonist, radiometric; cell membranes): 47%

CCN(CC)CCCC[C@H](NC(=O)[C@H](CC(C)C)NC(=O)[C@H](C)NC(=O)[C@H](Cc1ccccc1)NC(=O)c1ccc(C(C)(C)C)cc1)C(=O)N[C@@H](CO)C(=O)OC
remaining binding (B2 bradykinin receptor (BDKRB2, Homo sapiens, UniProt P30411); ligand displacement, radioligand; 10 µM): 107%
